Assay outcomes from PubChem.
MPTP inh = inhibitors of mitochondrial permeability transition pore; 360,000 tested, 1.4% active; isolated mouse mitochondria, Ca2+ swelling absorbance, 30 min; inhibition, % at 10 µM;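 active means inhibition of 50% or more, scaled per plate between neutral and stimulator controls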
NR3A LBD binder = modulators (binders) of human NR3A ligand-binding domain; NR3A LBD differential scanning fluorimetry, Tm shift; 0% = protein alone, 100% = glycine-bound protein; Tm shift relative to glycine control, % at 25 µM; 340,000 tested, 2.5% active;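 active means melting temperature shift of at least 10% of the positive control shift, at one fixed dose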
TbMetRS inhib = Trypanosoma brucei MetRS inhibition | AID 624268 | 360,000 tested, 0.4% active | purified T. brucei MetRS, ATP depletion, Kinase-Glo luminescence | inhibition, % at 11.9 µM;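 active means inhibition above a per-plate cutoff of the control wells' mean inhibition plus 3 SD, cut at about 5.5% in these data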
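assay system = parasite MetRS enzyme | timing = 15 min preincubation, 2 h reaction, all 25 °C | evaluation = percent inhibition relative to median high and low control wells | medium = HEPES buffer containing pyrophosphatase, BSA, spermine, DTT | compound = single dose, 11.9 µM final nominal, 0.9% final DMSO | detection = Kinase-Glo luminescence, ATP depletion format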
CHOP inhibitor = CHOP inhibition in unfolded protein response | inhibition, % at 10 µM | CHO-K1 CHOP-promoter luciferase, tunicamycin-induced, 15-18 h | 220,000 tested, 3.8% active | AID 2732;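 active means compounds that reduced the stress-induced luciferase reporter signal by more than about 70% of percent inhibition, limit read from the data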
WT yeast gro inh = growth inhibition of WT yeast, mitochondrial fusion screen | inhibition, % at 10 µM | mitochondrial fusion phenotypic screen, WT strain | 190,000 tested, 2.1% active; in the data active means inhibition above about 58%; tested in S. cerevisiae
EBV gp42 block = inhibitors of Epstein-Barr virus glycoprotein 42. inhibition, % (tested at 21.74 µM). Fluorescence polarization binding assay, mP read-out. 220,000 tested, 0.42% active. Q1HVG2; in the data active means inhibition above about 50%
Target sequence (Q1HVG2 whole entry, looked up): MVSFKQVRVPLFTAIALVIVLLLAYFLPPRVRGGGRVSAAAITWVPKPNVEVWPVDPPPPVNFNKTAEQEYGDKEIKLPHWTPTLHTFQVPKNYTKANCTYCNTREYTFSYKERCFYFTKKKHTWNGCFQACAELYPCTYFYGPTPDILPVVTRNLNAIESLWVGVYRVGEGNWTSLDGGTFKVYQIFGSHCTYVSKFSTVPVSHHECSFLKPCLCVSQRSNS
Hits are given with their value. Only some compounds are listed: those with a hit (about 6.4% of all), similar ones and a draw of the others.

What do the screens show for `COc1cc(C(=O)N/N=C/c2ccc(OC(=O)c3ccccc3Cl)cc2)ccc1O`?
MPTP inh: inactive; NR3A LBD binder: 26.3; TbMetRS inhib: inactive

Results for Cc1ccc(S(=O)(=O)NC(=O)c2cc(C)n(-c3ccccc3)c2C)cc1 ?
MPTP inh: inactive; NR3A LBD binder: inactive; TbMetRS inhib: inactive; CHOP inhibitor: inactive; WT yeast gro inh: inactive; EBV gp42 block: inactive

Results for Cc1ccc(O)c(-c2cc(-c3ccccc3[N+](=O)[O-])[nH]n2)c1 ?
MPTP inh: inactive; NR3A LBD binder: inactive; TbMetRS inhib: inactive; CHOP inhibitor: inactive; WT yeast gro inh: inactive; EBV gp42 block: inactive

Results for Cc1nc(SC(C)C(=O)Nc2cccc(C(F)(F)F)c2)c2c(C)c(C(=O)O)sc2n1 (stereo not given) ?
MPTP inh: inactive; NR3A LBD binder: inactive; TbMetRS inhib: inactive; CHOP inhibitor: inactive; EBV gp42 block: inactive

What do the screens show for `O=C1c2ccccc2C(=O)N1CCCCSc1nc2ccccc2o1`?
MPTP inh: inactive; NR3A LBD binder: inactive; TbMetRS inhib: inactive; CHOP inhibitor: inactive; WT yeast gro inh: inactive; EBV gp42 block: inactive

How did Cc1ccc2nc(-c3ccc(NC(=O)C(C)N4C(=O)c5ccccc5C4=O)cc3)sc2c1 (stereo not given) do in these assays?
MPTP inh: inactive; NR3A LBD binder: 16; TbMetRS inhib: inactive; CHOP inhibitor: inactive; WT yeast gro inh: inactive; EBV gp42 block: inactive

What do the screens show for `O=C(c1ccccc1)c1ccc(-n2ccnc2)c([N+](=O)[O-])c1`?
MPTP inh: inactive; NR3A LBD binder: inactive; TbMetRS inhib: inactive

Results for COC(=O)c1cc(NC(=O)Cc2ccc(OC)c(OC)c2)cc(C(=O)OC)c1 ?
MPTP inh: inactive; NR3A LBD binder: inactive; TbMetRS inhib: inactive; CHOP inhibitor: inactive; WT yeast gro inh: inactive; EBV gp42 block: inactive

Results for COC(=O)C1CCN(C(=O)c2cc(OC)c(OC)c(OC)c2)CC1 ?
MPTP inh: inactive; NR3A LBD binder: inactive; TbMetRS inhib: inactive; CHOP inhibitor: inactive; WT yeast gro inh: 78; EBV gp42 block: inactive

How did Oc1ccc(C[C@H]2CNC(=S)N2CC2CCCN2C[C@H](Cc2ccc(O)cc2)N2C[C@H](Cc3ccc(O)cc3)N(CC3CCCCCC3)C2=S)cc1 (stereo not given in full) do in these assays?
MPTP inh: inactive; NR3A LBD binder: 28; TbMetRS inhib: inactive

Results for CCn1c(=NC(=O)c2ccc(S(=O)(=O)N(C)C)cc2)sc2cccc(OC)c21 ?
MPTP inh: inactive; NR3A LBD binder: 10; TbMetRS inhib: inactive; CHOP inhibitor: inactive; WT yeast gro inh: inactive; EBV gp42 block: inactive

Results for CCOC(=O)/C(C#N)=C/c1cc2ccccc2nc1N1CCCCC1 ?
MPTP inh: inactive; NR3A LBD binder: inactive; TbMetRS inhib: inactive; CHOP inhibitor: inactive; WT yeast gro inh: inactive; EBV gp42 block: 60

What do the screens show for `O=C(NC(=S)Nc1ccc(S(=O)(=O)NC2CCCCC2)cc1)c1cccs1`?
MPTP inh: inactive; NR3A LBD binder: inactive; TbMetRS inhib: inactive; CHOP inhibitor: inactive; WT yeast gro inh: 64; EBV gp42 block: inactive

Results for CCc1c(C)c(C#N)c2nc3ccccc3n2c1Cl ?
CHOP inhibitor: 110; WT yeast gro inh: inactive; EBV gp42 block: inactive

What do the screens show for `O=c1[nH]c(C2C3CC4CC(C3)CC2C4)nc2ccccc12` (stereo not given)?
MPTP inh: inactive; NR3A LBD binder: inactive; TbMetRS inhib: inactive; CHOP inhibitor: 73.0; WT yeast gro inh: inactive; EBV gp42 block: inactive

What do the screens show for `COc1ccc(CCNC(=O)c2ccc([N+](=O)[O-])cc2Cl)cc1OC`?
MPTP inh: inactive; NR3A LBD binder: inactive; TbMetRS inhib: inactive

What do the screens show for `Oc1ccc(CN2CCN(c3ccccc3)CC2)c2cccnc12`?
MPTP inh: inactive; NR3A LBD binder: inactive; TbMetRS inhib: inactive; CHOP inhibitor: inactive; WT yeast gro inh: inactive; EBV gp42 block: inactive

What do the screens show for `CCCCN(C(C)=O)c1c(CC)nc2ccc(C(=O)Nc3cccc(OCC(=O)N(C)C)c3)cn12`?
MPTP inh: inactive; TbMetRS inhib: inactive

Results for CCC1Oc2ccccc2N(CC(=O)NC2CCCCC2C)C1=O (stereo not given) ?
MPTP inh: inactive; NR3A LBD binder: 14.8; TbMetRS inhib: inactive

What do the screens show for `CCOC(=O)N1CCC(NS(=O)(=O)c2cc(C(=O)OC)n(C)c2)CC1`?
MPTP inh: inactive; NR3A LBD binder: inactive; TbMetRS inhib: inactive
